Among the data in ChEMBL document CHEMBL2177027, “Exploring the directionality of 5-substitutions in a new series of 5-alkylaminopyrazolo[4,3-e]1,2,4-triazolo[1,5-c]pyrimidine as a strategy to design novel human a(3) adenosine receptor antagonists” (J Med Chem, 2012) are Ratio Ki and Ki values, retold here.

The nature of experiment [1]: Selectivity ratio of Ki for human adenosine A1 receptor expressed in CHO cell membrane to Ki for human adenosine A2A receptor expressed in CHO cell membrane. It counts as cell-based.
Experiment [2] in a line: Selectivity ratio of Ki for human adenosine A2A receptor expressed in CHO cell membrane to Ki for human adenosine A3 receptor expressed in CHO cell membrane. It counts as cell-based.
The target in experiment [3] is Adenosine receptors; A1 & A3 (Homo sapiens) (UniProt P30542+P0DMS8). Put plainly: Selectivity ratio of Ki for human adenosine A1 receptor expressed in CHO cell membrane to Ki for human adenosine A3 receptor expressed in CHO cell membrane. The class given is cell-based.
In a further experiment the target is T1, Adenosine receptor A2b (Homo sapiens, UniProt P29275).
T1 sequence (P29275 whole entry): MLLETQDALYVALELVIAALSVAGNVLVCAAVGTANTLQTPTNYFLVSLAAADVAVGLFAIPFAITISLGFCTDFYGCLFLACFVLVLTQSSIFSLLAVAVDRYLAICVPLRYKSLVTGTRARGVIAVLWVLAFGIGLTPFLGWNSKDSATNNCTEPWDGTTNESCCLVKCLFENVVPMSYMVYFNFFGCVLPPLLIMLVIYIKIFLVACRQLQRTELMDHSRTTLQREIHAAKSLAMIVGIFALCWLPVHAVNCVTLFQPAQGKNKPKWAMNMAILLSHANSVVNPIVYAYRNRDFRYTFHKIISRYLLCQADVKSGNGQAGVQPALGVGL
Put plainly: Antagonist activity at human adenosine A2B receptor expressed in CHO cells assessed as NECA-induced adenylate cyclase activity. It counts as functional, cell-based. In outline:
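Membranes from stably transfected CHO cells made with a single high-speed spin of the homogenate. Incubated 20 min with about 150 000 cpm [α-³²P]ATP in mixture lacking EDTA and NaCl. IC50 taken from concentration-dependent inhibition of NECA-stimulated adenylyl cyclase using Hill equation.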

For a further experiment, the target named is T2, Adenosine receptor A3 (Homo sapiens, UniProt P0DMS8).
T2 sequence (P0DMS8 whole entry): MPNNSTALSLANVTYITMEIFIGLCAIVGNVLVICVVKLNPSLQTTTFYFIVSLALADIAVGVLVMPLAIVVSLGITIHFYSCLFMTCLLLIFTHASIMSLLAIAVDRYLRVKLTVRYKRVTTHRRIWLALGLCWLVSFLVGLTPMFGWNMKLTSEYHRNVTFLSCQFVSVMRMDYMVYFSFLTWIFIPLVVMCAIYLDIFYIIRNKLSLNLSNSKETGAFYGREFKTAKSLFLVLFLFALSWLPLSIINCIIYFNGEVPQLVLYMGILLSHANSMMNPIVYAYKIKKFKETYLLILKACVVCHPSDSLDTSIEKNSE
Description: Displacement of [3H]NECA from human adenosine A3 receptor expressed in CHO cell membrane. It counts as cell membranes. In outline:
(§1)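 CHO cells stably transfected with the human receptor subtype. Membranes were prepared by a 1000g spin to clear fragments and nuclei, then pelleted from the supernatant at 100 000g. Pellet was resuspended in the respective binding buffer, frozen in liquid nitrogen and stored until radioligand competition binding.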
Background: In a radioligand displacement assay an active substance lowers the binding of a labelled ligand.

The next experiment concerns the target Adenosine receptor A2a (Homo sapiens, UniProt P29274). Description: Displacement of [3H]NECA from human adenosine A2A receptor expressed in CHO cell membrane. The class given is cell membranes. An outline of the steps:
as §1

For another experiment, the target named is T3, Adenosine receptor A1 (Homo sapiens, UniProt P30542).
T3 sequence (P30542 whole entry): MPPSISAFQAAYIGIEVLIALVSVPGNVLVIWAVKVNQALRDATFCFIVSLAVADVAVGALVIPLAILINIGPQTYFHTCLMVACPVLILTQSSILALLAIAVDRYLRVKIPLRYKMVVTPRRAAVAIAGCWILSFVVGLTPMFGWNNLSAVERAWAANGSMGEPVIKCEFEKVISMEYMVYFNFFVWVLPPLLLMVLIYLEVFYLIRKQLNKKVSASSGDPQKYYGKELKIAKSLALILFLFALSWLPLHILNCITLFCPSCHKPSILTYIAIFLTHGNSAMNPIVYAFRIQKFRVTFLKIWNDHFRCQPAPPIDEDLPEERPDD
Description: Displacement of [3H]CCPA from human adenosine A1 receptor expressed in CHO cell membrane. It counts as cell membranes. An outline of the steps:
as §1

Each structure is given as a SMILES string.

Adenosine receptor A2a, sequence (P29274 whole entry): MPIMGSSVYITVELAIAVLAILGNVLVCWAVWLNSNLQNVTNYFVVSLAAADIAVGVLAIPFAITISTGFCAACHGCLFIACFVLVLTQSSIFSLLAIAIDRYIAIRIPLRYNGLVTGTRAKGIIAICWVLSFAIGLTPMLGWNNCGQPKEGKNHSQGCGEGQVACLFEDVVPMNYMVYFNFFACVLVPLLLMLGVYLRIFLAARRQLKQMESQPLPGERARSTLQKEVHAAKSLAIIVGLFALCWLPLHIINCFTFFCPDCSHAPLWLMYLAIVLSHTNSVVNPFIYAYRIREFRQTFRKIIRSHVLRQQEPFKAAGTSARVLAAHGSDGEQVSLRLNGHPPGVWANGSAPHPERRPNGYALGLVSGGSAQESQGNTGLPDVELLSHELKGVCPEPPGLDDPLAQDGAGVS

In general, Ki refers to the dissociation constant of the complex between target and ligand, obtained from inhibition or displacement. For the compound `Cn1cc2c(nc(N(Cc3ccccc3)Cc3ccccc3)n3nc(-c4ccco4)nc23)n1`, the Ratio Ki came to 0.62 in experiment [1], 2.85 in experiment [2] and 1.76 in experiment [3]. Further, the Ki at Adenosine receptor A2b was above 10000 nM; at Adenosine receptor A3 it was 404 nM; on Adenosine receptor A2a, 1150 nM; at Adenosine receptor A1 it was 711 nM.

As for `Cn1cc2c(nc(N3CCOCC3)n3nc(-c4ccco4)nc23)n1`, the Ratio Ki in experiment [1] worked out at 1.45; in experiment [2], 3.25; in experiment [3], 4.71. Moreover, the Ki on Adenosine receptor A2b was above 10000 nM; at Adenosine receptor A3, 514 nM; at Adenosine receptor A2a, 1670 nM; at Adenosine receptor A1, 2420 nM.

Consider `CC(O)CNc1nc2nn(C)cc2c2nc(-c3ccco3)nn12` (centres undefined), for which the Ratio Ki in experiment [1] was found to be 2.76; in experiment [2], 0.38; in experiment [3] it was 1.05. For the same compound, the Ki on Adenosine receptor A2b is above 3000 nM; on Adenosine receptor A3, 356 nM; on Adenosine receptor A2a, 136 nM; at Adenosine receptor A1, 375 nM.

On to `Cn1cc2c(nc(NC3CCC3)n3nc(-c4ccco4)nc23)n1`, for which the Ratio Ki in experiment [1] amounted to 2.01; in experiment [2] it was 4.77; in experiment [3], 9.6. The Ki on Adenosine receptor A2b amounted to 1110 nM; at Adenosine receptor A3, 17.6 nM; at Adenosine receptor A2a, 83.9 nM; on Adenosine receptor A1 it was 169 nM.

Regarding `Cn1cc2c(nc(NCc3ccc(-c4ccccc4)cc3)n3nc(-c4ccco4)nc23)n1`, the figures for the Ratio Ki in experiment [1], in experiment [2] and in experiment [3] were 29.5, 3.17 and 93.6, respectively. For the same compound, the Ki on Adenosine receptor A2b is above 10000 nM; on Adenosine receptor A3 it was 187 nM; at Adenosine receptor A2a, 593 nM; at Adenosine receptor A1, 17500 nM.

On to `CCCCCN(CCCCC)c1nc2nn(C)cc2c2nc(-c3ccco3)nn12`, for which the Ratio Ki in experiment [1] was 0.44; in experiment [2], 9.09; in experiment [3], 4.04. Besides, the Ki is above 10000 nM at Adenosine receptor A2b, 824 nM on Adenosine receptor A3, 7490 nM on Adenosine receptor A2a and 3330 nM at Adenosine receptor A1.

For `Cn1cc2c(nc(N3CCCCC3)n3nc(-c4ccco4)nc23)n1`, the Ratio Ki in experiment [1] worked out at 6.11; in experiment [2] it was 9.24; in experiment [3] it was 56.4. Besides, the Ki at Adenosine receptor A2b is above 10000 nM; at Adenosine receptor A3 it was 38.1 nM; at Adenosine receptor A2a, 352 nM; at Adenosine receptor A1, 2150 nM.

`Cn1cc2c(nc(NC(CO)CO)n3nc(-c4ccco4)nc23)n1`: the Ratio Ki in experiment [1] is 1.07; in experiment [2], 1.11; in experiment [3], 1.19. Moreover, the Ki at Adenosine receptor A2b is above 10000 nM; on Adenosine receptor A3, 536 nM; on Adenosine receptor A2a, 597 nM; at Adenosine receptor A1, 639 nM.

Regarding `Cc1ccc(CNc2nc3nn(C)cc3c3nc(-c4ccco4)nn23)cc1`, the Ratio Ki in experiment [1] came to 4.6; in experiment [2] it was 109; in experiment [3] it was 503. For the same compound, the inhibition constant Ki at Adenosine receptor A2b worked out at 3940 nM; at Adenosine receptor A3, 1.07 nM; at Adenosine receptor A2a it was 117 nM; at Adenosine receptor A1, 538 nM.

`CCN(CC)c1nc2nn(C)cc2c2nc(-c3ccco3)nn12`: the Ratio Ki is 1.82 in experiment [1], 8.29 in experiment [2] and 15.1 in experiment [3]. In addition, the Ki is above 10000 nM on Adenosine receptor A2b, 96.3 nM at Adenosine receptor A3, 798 nM at Adenosine receptor A2a and 1450 nM on Adenosine receptor A1.

In the case of `CCNc1nc2nn(C)cc2c2nc(-c3ccco3)nn12`, the Ratio Ki in experiment [1] was 2.9; in experiment [2], 4.68; in experiment [3], 13.6. In addition, the Ki on Adenosine receptor A2b is 2160 nM; on Adenosine receptor A3 it was 44.4 nM; on Adenosine receptor A2a, 208 nM; at Adenosine receptor A1, 604 nM.

As for `CN1CCN(c2nc3nn(C)cc3c3nc(-c4ccco4)nn23)CC1`, the Ratio Ki in experiment [1] was found to be 1.98; in experiment [2] it was 5.78; in experiment [3], 11.4. Further, the Ki was above 10000 nM at Adenosine receptor A2b, 1330 nM at Adenosine receptor A3, 7690 nM at Adenosine receptor A2a and 15200 nM at Adenosine receptor A1.

For the compound `CCCCCCC(C)Nc1nc2nn(C)cc2c2nc(-c3ccco3)nn12` (centres undefined), the values for the Ratio Ki in experiment [1], in experiment [2] and in experiment [3] were 0.38, 29.4 and 11.1, respectively. Further, the Ki on Adenosine receptor A2b is above 10000 nM; on Adenosine receptor A3, 23.8 nM; on Adenosine receptor A2a, 701 nM; on Adenosine receptor A1 it was 265 nM.

For the compound `Cn1cc2c(nc(NCCCCCCO)n3nc(-c4ccco4)nc23)n1`, the Ratio Ki is 4.43 in experiment [1], 0.7 in experiment [2] and 3.1 in experiment [3]. The Ki is above 10000 nM on Adenosine receptor A2b, 156 nM on Adenosine receptor A3, 109 nM on Adenosine receptor A2a and 483 nM at Adenosine receptor A1.

With `CC(CCc1ccccc1)Nc1nc2nn(C)cc2c2nc(-c3ccco3)nn12` (centres undefined), the Ratio Ki in experiment [1] was determined as 0.9; in experiment [2], 3.89; in experiment [3], 3.52. Besides, the Ki at Adenosine receptor A2b came to 5260 nM; at Adenosine receptor A3, 37.8 nM; on Adenosine receptor A2a, 147 nM; on Adenosine receptor A1 it was 133 nM.

In the case of `Cn1cc2c(nc(NC3CCCC3)n3nc(-c4ccco4)nc23)n1`, the Ratio Ki in experiment [1] worked out at 0.62; in experiment [2] it was 16.9; in experiment [3] it was 10.4. The Ki at Adenosine receptor A2b was 2650 nM; at Adenosine receptor A3, 7.68 nM; at Adenosine receptor A2a it was 130 nM; at Adenosine receptor A1, 80.1 nM.

Regarding `CNc1nc2nn(C)cc2c2nc(-c3ccco3)nn12`, the Ratio Ki in experiment [1] came out at 5.24; in experiment [2], 5.8; in experiment [3] it was 30.4. Moreover, the Ki was 2110 nM on Adenosine receptor A2b, 63.4 nM on Adenosine receptor A3, 368 nM at Adenosine receptor A2a and 1930 nM at Adenosine receptor A1.

Consider `CCCCN(C)c1nc2nn(C)cc2c2nc(-c3ccco3)nn12`, for which the Ratio Ki in experiment [1] is 0.77; in experiment [2], 37.6; in experiment [3], 28.9. The Ki was above 10000 nM on Adenosine receptor A2b, 36.7 nM at Adenosine receptor A3, 1380 nM on Adenosine receptor A2a and 1060 nM on Adenosine receptor A1.

For the compound `COc1ccc(CCNc2nc3nn(C)cc3c3nc(-c4ccco4)nn23)cc1OC`, the Ratio Ki in experiment [1] was determined as 17.1; in experiment [2], 2.46; in experiment [3], 42. The Ki on Adenosine receptor A2b was 3880 nM; on Adenosine receptor A3, 37.6 nM; on Adenosine receptor A2a, 92.5 nM; at Adenosine receptor A1, 1580 nM.

Turning to `CN(C)c1nc2nn(C)cc2c2nc(-c3ccco3)nn12`, the Ratio Ki came to 4.62 in experiment [1], 2.61 in experiment [2] and 12.1 in experiment [3]. In addition, the Ki at Adenosine receptor A2b was above 10000 nM; on Adenosine receptor A3, 394 nM; at Adenosine receptor A2a it was 1030 nM; on Adenosine receptor A1, 4760 nM.

As for `CC[C@@H](C)Nc1nc2nn(C)cc2c2nc(-c3ccco3)nn12`, the Ratio Ki was 0.61 in experiment [1], 45.9 in experiment [2] and 27.8 in experiment [3]. For the same compound, the Ki on Adenosine receptor A2b turned out to be 4810 nM; on Adenosine receptor A3, 5.93 nM; on Adenosine receptor A2a, 272 nM; on Adenosine receptor A1, 165 nM.

For the compound `Cn1cc2c(nc(NCc3ccc(Cl)cc3)n3nc(-c4ccco4)nc23)n1`, the Ratio Ki in experiment [1] was 4.27; in experiment [2] it was 37.9; in experiment [3], 162. The Ki was found to be 2620 nM on Adenosine receptor A2b, 1.99 nM at Adenosine receptor A3, 75.4 nM on Adenosine receptor A2a and 322 nM on Adenosine receptor A1.
